This passage reports Activity and Ki results from ChEMBL document CHEMBL1781962, “Development of Fluorescent Ligands for the Human 5-HT1A Receptor” (ACS Med Chem Lett, 2010).

The term Ki denotes a dissociation constant, usually derived from enzyme kinetics or from competition with a known ligand. High values mean a looser hold on the target, low ones a stronger hold on the target.

The source made the active and inactive calls. The calls are words filed in the database; no cut-off is given here.

Experiment [1] concerns the target 5-hydroxytryptamine receptor 6 (Homo sapiens) (UniProt P50406). In words: Displacement of [3H]LSD from human 5HT6 receptor expressed in HEK293 cells after 120 mins by radioligand displacement assay. In kind it is cell-based. A digest of the protocol: (§1)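 Selectivity screen by radioligand binding at the 5-HT2A, 5-HT4e, 5-HT5a, 5-HT6 and 5-HT7 receptors. Test compound was used at a single concentration of 1 μM. Read-out was percent displacement of the corresponding radioligand.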
For orientation: In a radioligand displacement assay an active substance lowers the binding of a labelled ligand.

Experiment [2] addresses 5-hydroxytryptamine receptor 4 (Homo sapiens) (UniProt Q13639). The experiment can be described thus: Binding affinity to human 5-HT4e receptor at 1 uM by radioligand displacement assay. The method in brief:
as §1

Experiment [3] has as its target 5-hydroxytryptamine receptor 7 (Homo sapiens) (UniProt P34969). In words: Displacement of [3H]LSD from human 5HT7 receptor expressed in HEK293 cells at 1 uM after 120 mins by scintillation counting. It counts as cell-based. A digest of the protocol:
as §1

Experiment [4] concerns the target 5-hydroxytryptamine receptor 5A (Homo sapiens) (UniProt P47898). The experiment can be described thus: Binding affinity to human 5HT5A receptor at 1 uM by radioligand displacement assay. A digest of the protocol: as §1
Experiment [5] deals with 5-hydroxytryptamine receptor 2A (Homo sapiens) (UniProt P28223). The experiment can be described thus: Binding affinity to human 5HT2A receptor at 1 uM by radioligand displacement assay. The method in brief:
as §1

Experiment [6] has as its target T1, 5-hydroxytryptamine receptor 1A (Homo sapiens, UniProt P08908).
T1 sequence (P08908 whole entry): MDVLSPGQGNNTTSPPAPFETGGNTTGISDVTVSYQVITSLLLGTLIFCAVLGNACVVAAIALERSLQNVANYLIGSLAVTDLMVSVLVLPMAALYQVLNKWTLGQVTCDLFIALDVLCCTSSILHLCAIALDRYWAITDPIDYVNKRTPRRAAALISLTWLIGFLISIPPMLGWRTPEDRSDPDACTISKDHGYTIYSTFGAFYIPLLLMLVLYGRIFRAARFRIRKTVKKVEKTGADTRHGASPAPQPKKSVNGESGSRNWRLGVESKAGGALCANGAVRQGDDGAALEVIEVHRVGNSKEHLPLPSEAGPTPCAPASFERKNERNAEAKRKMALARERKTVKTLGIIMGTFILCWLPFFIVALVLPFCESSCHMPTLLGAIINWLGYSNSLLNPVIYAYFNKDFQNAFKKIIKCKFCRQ
The experiment can be described thus: Displacement of [3H]8-OH-DPAT from human 5HT1A receptor expressed in EBNA gene-positive HEK293 cells after 120 mins. It counts as cell-based. The method in brief:
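Radioligand competition binding with [3H]-8-hydroxy-DPAT on membranes from transfected HEK-293 EBNA cells expressing h5-HT1AR. Buffer was 50 mM Tris-HCl, 0.5 mM MgSO4, pH 7.4. Ki was obtained from IC50 by the Cheng-Prusoff equation. Values are means ± SEM of 2–4 independent experiments, each run in triplicate.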

Experiment [7] deals with T1, 5-hydroxytryptamine receptor 1A. The experiment can be described thus: Binding affinity to human 5HT1A receptor expressed in HEK-293 EBNA cell membranes by [3H]-8-hydroxy-DPAT radioligand binding.

Chain of 5-hydroxytryptamine receptor 5A (Homo sapiens) (P47898 whole entry): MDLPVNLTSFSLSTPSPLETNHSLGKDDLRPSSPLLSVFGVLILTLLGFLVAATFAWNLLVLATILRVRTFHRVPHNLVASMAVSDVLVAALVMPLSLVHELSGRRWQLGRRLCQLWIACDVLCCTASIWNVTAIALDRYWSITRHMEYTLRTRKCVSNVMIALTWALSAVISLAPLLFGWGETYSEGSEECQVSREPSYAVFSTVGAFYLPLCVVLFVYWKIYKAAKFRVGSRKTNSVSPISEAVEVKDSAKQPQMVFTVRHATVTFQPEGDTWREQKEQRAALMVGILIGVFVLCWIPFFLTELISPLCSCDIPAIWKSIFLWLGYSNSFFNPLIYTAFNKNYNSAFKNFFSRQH
Chain of 5-hydroxytryptamine receptor 4 (Homo sapiens) (Q13639 whole entry): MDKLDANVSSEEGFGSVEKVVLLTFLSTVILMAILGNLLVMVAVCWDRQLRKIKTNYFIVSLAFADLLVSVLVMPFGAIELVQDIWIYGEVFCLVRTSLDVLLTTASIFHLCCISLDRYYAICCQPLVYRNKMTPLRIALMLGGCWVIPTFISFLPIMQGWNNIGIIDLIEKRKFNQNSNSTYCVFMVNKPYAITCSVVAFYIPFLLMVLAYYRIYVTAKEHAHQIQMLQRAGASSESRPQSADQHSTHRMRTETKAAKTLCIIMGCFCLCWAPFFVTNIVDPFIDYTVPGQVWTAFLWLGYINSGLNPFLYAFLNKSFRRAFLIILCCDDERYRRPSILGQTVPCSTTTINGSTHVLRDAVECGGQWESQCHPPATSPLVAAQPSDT
Chain of 5-hydroxytryptamine receptor 7 (Homo sapiens) (P34969 whole entry): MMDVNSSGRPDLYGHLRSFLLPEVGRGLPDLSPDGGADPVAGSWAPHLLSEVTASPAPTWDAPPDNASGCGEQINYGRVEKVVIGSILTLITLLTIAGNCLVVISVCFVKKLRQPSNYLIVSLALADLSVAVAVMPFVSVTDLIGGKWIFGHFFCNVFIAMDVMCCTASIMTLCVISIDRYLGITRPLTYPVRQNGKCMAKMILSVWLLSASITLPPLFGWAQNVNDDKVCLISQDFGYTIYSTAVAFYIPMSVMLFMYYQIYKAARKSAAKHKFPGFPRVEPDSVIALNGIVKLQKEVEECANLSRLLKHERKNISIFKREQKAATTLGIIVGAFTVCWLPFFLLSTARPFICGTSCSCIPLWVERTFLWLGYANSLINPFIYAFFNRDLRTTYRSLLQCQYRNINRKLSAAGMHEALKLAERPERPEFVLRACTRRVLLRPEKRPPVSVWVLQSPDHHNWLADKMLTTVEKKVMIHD
Chain of 5-hydroxytryptamine receptor 2A (Homo sapiens) (P28223 whole entry): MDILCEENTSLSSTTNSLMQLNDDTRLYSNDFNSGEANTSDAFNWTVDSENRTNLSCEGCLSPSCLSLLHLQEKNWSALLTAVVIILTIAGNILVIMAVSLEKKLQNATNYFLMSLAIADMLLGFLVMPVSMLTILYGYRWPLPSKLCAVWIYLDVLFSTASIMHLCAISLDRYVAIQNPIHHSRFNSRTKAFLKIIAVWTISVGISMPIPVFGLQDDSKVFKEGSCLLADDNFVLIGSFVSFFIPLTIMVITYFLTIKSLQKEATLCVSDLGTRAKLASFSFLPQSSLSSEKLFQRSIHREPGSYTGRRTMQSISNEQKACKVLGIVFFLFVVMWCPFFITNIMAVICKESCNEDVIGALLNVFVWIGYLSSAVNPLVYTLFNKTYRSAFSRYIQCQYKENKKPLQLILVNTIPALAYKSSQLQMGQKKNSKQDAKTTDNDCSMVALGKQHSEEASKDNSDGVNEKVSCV
Chain of 5-hydroxytryptamine receptor 6 (Homo sapiens) (P50406 whole entry): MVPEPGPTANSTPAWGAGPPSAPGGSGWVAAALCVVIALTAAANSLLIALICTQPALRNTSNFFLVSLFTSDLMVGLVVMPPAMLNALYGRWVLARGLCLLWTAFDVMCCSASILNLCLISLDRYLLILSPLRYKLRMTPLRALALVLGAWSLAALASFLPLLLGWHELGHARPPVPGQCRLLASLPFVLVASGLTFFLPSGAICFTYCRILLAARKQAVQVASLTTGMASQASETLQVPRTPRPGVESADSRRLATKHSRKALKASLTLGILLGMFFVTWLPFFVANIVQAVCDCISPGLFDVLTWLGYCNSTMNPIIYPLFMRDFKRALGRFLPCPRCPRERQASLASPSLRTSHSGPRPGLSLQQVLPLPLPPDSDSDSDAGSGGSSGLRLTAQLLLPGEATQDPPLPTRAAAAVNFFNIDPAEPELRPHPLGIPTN

`CN(C)c1cccc2c(S(=O)(=O)NCCCCC34CCCN3C(=O)N(CCCCN3CCN(c5cccc6ccccc56)CC3)C4=O)cccc12` (stereo not drawn): the result in experiment [1] and in experiment [2] was inactive. Besides, the Activity in experiment [3], in experiment [4] and in experiment [5] was above 80% throughout. In addition, the Ki was 2 nM in experiment [6] and 38 nM in experiment [7].

For the compound `COc1ccccc1N1CCN(CCCCN2C(=O)N3CCCC3(CCNCCCCCNS(=O)(=O)c3cccc4c(N(C)C)cccc34)C2=O)CC1` (stereo not drawn), affinity in experiment [6] was put at a Ki of 7 nM.

In experiment [6], `CN(C)S(=O)(=O)c1ccc2c(N3CCN(CCCCN4C(=O)C5CCCN5C4=O)CC3)cccc2c1` (stereo not drawn) showed a Ki of 98 nM.

The compound `CN(C)c1cccc2c(S(=O)(=O)NCCCCCCCC34CCCN3C(=O)N(CCCCN3CCN(c5cccc6ccccc56)CC3)C4=O)cccc12` (stereo not drawn) returned a Ki in experiment [6] of 5 nM.

In the case of `O=C1C2CCCN2C(=O)N1CCCCN1CCN(c2cccc3ccccc23)CC1` (stereo not drawn), the affinity in experiment [6] corresponds to a Ki of 2.4 nM. Against the preceding compound, the Ki is about 2.1-fold lower.

The compound `CN(C)c1cccc2c(S(=O)(=O)N3CCN(CCCCN4C(=O)C5CCCN5C4=O)CC3)cccc12` (stereo not drawn) came in with a Ki in experiment [6] above 1000 nM.

In experiment [6], `CN(C)S(=O)(=O)c1cccc2c(N3CCN(CCCCN4C(=O)C5CCCN5C4=O)CC3)cccc12` (stereo not drawn) showed a Ki of 350 nM.

Consider `COc1ccccc1N1CCN(CCCCN2C(=O)N3CCCC3(CCCCNCCCCCNS(=O)(=O)c3cccc4c(N(C)C)cccc34)C2=O)CC1` (stereo not drawn), for which, in experiment [6], the Ki is 9 nM.

Take `COc1ccccc1N1CCN(CCCCN2C(=O)N3CCCC3(CCCCCCCNS(=O)(=O)c3cccc4c(N(C)C)cccc34)C2=O)CC1` (stereo not drawn): the affinity in experiment [6] corresponds to a Ki of 15 nM.

In experiment [6], `CN(C)S(=O)(=O)c1ccc2cccc(N3CCN(CCCCN4C(=O)C5CCCN5C4=O)CC3)c2c1` (stereo not drawn) registered a Ki of 2.4 nM.

Consider `COc1ccccc1N1CCN(CCCCN2C(=O)C3CCCN3C2=O)CC1` (stereo not drawn), for which the Ki in experiment [6] stood at 5.5 nM.

For `COc1ccccc1N1CCN(CCCCN2C(=O)N3CCCC3(CCCCNS(=O)(=O)c3cccc4c(N(C)C)cccc34)C2=O)CC1` (stereo not drawn), the Ki in experiment [6] is 11 nM.
